A selection: hits, their analogues and other compounds. The true share with any hit is near 3.5%.
MrgX1 ag: human MrgX1 receptor agonism, primary screen. Q96LB2. B-score at 10 µM. 310,000 tested, 0.44% active. MrgX1-HEK293 cells, Fluo-4 calcium fluorescence, agonist mode; active compounds read high;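 active = calcium response B-score plate-corrected fluorescence ratio at least 3 library SD, with starting fluorescence B-score inside 5 SD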
Target sequence (Q96LB2 whole entry, looked up): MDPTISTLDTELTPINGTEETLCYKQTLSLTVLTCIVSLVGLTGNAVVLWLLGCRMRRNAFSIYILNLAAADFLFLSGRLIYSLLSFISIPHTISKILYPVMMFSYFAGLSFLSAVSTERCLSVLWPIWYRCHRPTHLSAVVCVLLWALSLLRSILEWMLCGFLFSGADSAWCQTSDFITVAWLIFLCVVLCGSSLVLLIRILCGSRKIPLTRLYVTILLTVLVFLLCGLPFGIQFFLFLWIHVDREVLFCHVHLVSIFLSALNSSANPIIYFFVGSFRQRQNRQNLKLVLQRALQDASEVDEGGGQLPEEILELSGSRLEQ
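Test system: HEK293 cells stably expressing human MrgX1 receptor; Input: fifteen thousand cells per well; Dosing: compound delivered in addition one of three; Schedule: overnight seeding, then 1 h dark dye loading; Technique: Fluo-4 NW calcium fluorescence; Measure: B-scored fluorescence response ratio; Controls: positive and negative controls per plate.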
MrgX1 antag: blocks BAM8-22 activation of human MrgX1 receptor | Q96LB2 | MRGX1-HEK293 calcium flux, Fluo-4, BAM8-22 antagonism; active compounds read low | B-score at 10 µM | 310,000 tested, 1.3% active | AID 588676;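 active = calcium-response B-score plate-corrected more than 3 library SD below zero, starting fluorescence within 5 deviations, no agonist response on first addition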;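 also: peak minus trough fluorescence over baseline after final BAM8-22 challenge near maximal dose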
RGS4 act: RGS4 potentiation or activation; HEK293 M3R/inducible RGS4, carbachol calcium flux Fluo4; active compounds read low; AID 463111; B-score at 10 µM; 310,000 tested, 0.92% active;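 active = B-score of the integrated calcium signal more than 4 SD below the library mean, with starting fluorescence not abnormally high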;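 also: negative B-score means reduced calcium response which marks RGS4 activation or potentiation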
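System: HEK293 FlpIn-TREx cells, stable M3R, doxycycline-inducible RGS4. Timing: overnight RGS4 induction, 30 min dye load 37 °C, 20 min compound RT. Also added: carbachol, ECmax concentration. Measured by: Fluo4 fluorescence kinetic imaging of calcium. Evaluation: integrated calcium ratio converted to B score.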
MrgX1 allo act: human MrgX1 positive allosteric modulation, primary screen. MrgX1-HEK293, Fluo-4 calcium flux, FDSS; active compounds read high. B-score at 10 µM. 310,000 tested, 0.63% active. AID 588675;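 active = plate-corrected calcium response at least 3 library SD above typical, normal starting fluorescence, not activating the receptor alone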;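 also: compound read alongside a low EC10 to EC30 dose of BAM8-22 agonist; peak minus trough fluorescence over baseline measured at the second addition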
RGS4 block: human RGS4 inhibition. B-score at 10 µM. HEK293 M3R/RGS4 inducible, Fluo-4 calcium flux; active compounds read high; triggered by carbachol at its EC20. 310,000 tested, 0.45% active. AID 463165. P49798;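 active = B-score, a plate-corrected calcium signal, over three deviations above library mean, with baseline fluorescence within five deviations of library mean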;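 also: RGS4 expression induced by doxycycline in cells with stable M3 receptor; B-score is computed from the integrated fluorescence ratio over baseline after carbachol; higher B-score means a larger calcium signal and so more RGS4 inhibition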
Target sequence (P49798 whole entry, looked up): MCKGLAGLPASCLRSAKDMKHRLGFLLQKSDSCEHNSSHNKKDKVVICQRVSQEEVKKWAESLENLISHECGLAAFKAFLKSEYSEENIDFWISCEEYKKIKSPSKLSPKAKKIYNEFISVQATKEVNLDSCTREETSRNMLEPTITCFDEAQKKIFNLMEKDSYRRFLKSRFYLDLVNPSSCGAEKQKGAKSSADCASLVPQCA
Starred values were filed as active, the others as inactive.

For O=C(OCC(=O)N1CCN(c2ccccc2)CC1)c1cc(Cl)ccc1[N+](=O)[O-] the results were MrgX1 ag inactive, MrgX1 antag inactive, RGS4 act inactive, MrgX1 allo act inactive and RGS4 block inactive.
CCS(=O)(=O)N1CCC(C(=O)Nc2ccc3c(c2)CCC3)CC1 was read as MrgX1 ag inactive, MrgX1 antag inactive, RGS4 act inactive, MrgX1 allo act inactive and RGS4 block inactive.
`COc1ccc2sc(N(CCCN(C)C)C(=O)c3ccc(S(=O)(=O)N4CCCC4)cc3)nc2c1` gave MrgX1 ag inactive, MrgX1 antag inactive, RGS4 act -7.2*, MrgX1 allo act inactive and RGS4 block inactive.
CC1=NN(/C(=N\c2nnc(C)s2)Nc2ccc(C)cc2)[C@H](c2ccc(C)cc2)S1 was read as MrgX1 ag 30*, MrgX1 antag inactive, RGS4 act inactive, MrgX1 allo act inactive and RGS4 block inactive.
For CSc1ccc(/C=N/n2c(COc3ccccc3)n[nH]c2=S)cc1 the results were MrgX1 ag inactive, MrgX1 antag inactive, RGS4 act inactive, MrgX1 allo act inactive and RGS4 block inactive.
Screening C=CCn1c(SCC(=O)c2cc(C)n(C(C)COC)c2C)nc2sc(C)c(C)c2c1=O (stereo not given) returned MrgX1 ag inactive, MrgX1 antag inactive, RGS4 act -7.5*, MrgX1 allo act inactive and RGS4 block inactive.
Screening CCCCc1ncc(CN2CCC(CC3CCCCO3)(C(=O)OCC)CC2)[nH]1 (stereo not given) returned MrgX1 ag inactive, MrgX1 antag inactive, RGS4 act inactive, MrgX1 allo act inactive and RGS4 block inactive.
For CC1(C)CCN2CCC(C)(C)c3c(O)ccc1c32 the results were MrgX1 ag inactive, MrgX1 antag inactive, RGS4 act inactive, MrgX1 allo act inactive and RGS4 block inactive.
Screening COc1ccccc1N(CC(=O)NCCSCc1ccc(C)cc1)S(=O)(=O)c1ccccc1 returned MrgX1 ag inactive, MrgX1 antag inactive, RGS4 act -10*, MrgX1 allo act inactive and RGS4 block inactive.
Screening CCC(=NC(C)c1ccccc1)c1c(O)n(C)c(=O)n(C)c1=O (stereo not given) returned MrgX1 ag inactive, MrgX1 antag -7.4*, RGS4 act inactive, MrgX1 allo act inactive and RGS4 block inactive.
Cn1c(=O)c([N+](=O)[O-])c(N2CCN(Cc3ccc4c(c3)OCO4)CC2)c2ccccc21 was read as MrgX1 ag inactive, MrgX1 antag inactive, RGS4 act -7.3*, MrgX1 allo act inactive and RGS4 block inactive.
CCOC(=O)c1c(CC(C)C)csc1NC(C)=O was read as MrgX1 ag inactive, MrgX1 antag inactive, RGS4 act inactive, MrgX1 allo act inactive and RGS4 block inactive.
For Cc1cccc(C)c1NC(=S)Nc1ccc(Cl)c(Cl)c1 the results were MrgX1 ag 32*, MrgX1 antag inactive, RGS4 act inactive, MrgX1 allo act inactive and RGS4 block inactive.
For CC1=NOC(=O)/C1=C/c1ccc(-c2ccc(Cl)cc2)o1 the results were MrgX1 ag 46*, MrgX1 antag inactive and MrgX1 allo act inactive.
For CCc1nn(C(C)C(=O)NCc2cccc(OC)c2)c(=O)c2cc3occc3n12 (stereo not given) the results were MrgX1 ag inactive, MrgX1 antag inactive, RGS4 act inactive, MrgX1 allo act inactive and RGS4 block inactive.
For COc1ccc(CNC(=O)CSc2ccc(Br)cc2)cc1OC the results were MrgX1 ag inactive, MrgX1 antag inactive, RGS4 act inactive, MrgX1 allo act inactive and RGS4 block inactive.
Screening O=C(Cn1cccn1)N1CCCC(N2CCN(c3ccccc3F)CC2)C1 (stereo not given) returned MrgX1 ag inactive, MrgX1 antag inactive, RGS4 act inactive, MrgX1 allo act inactive and RGS4 block inactive.
For Cc1cc(NC(=O)c2noc3c2CCc2ccccc2-3)no1 the results were MrgX1 ag inactive, MrgX1 antag -7.4*, RGS4 act inactive, MrgX1 allo act inactive and RGS4 block inactive.
For CCOC(=O)c1sc2nc(C)nc(NCc3ccc(F)cc3)c2c1C the results were MrgX1 ag inactive, MrgX1 antag inactive, RGS4 act inactive, MrgX1 allo act inactive and RGS4 block inactive.
For CC(C)N(CCNCc1nnc(-c2ccccc2)o1)C(C)C the results were MrgX1 ag inactive, MrgX1 antag inactive, RGS4 act inactive, MrgX1 allo act inactive and RGS4 block inactive.
For c1ccc(C(c2ccccc2)c2noc(CN3CCN(C4CCCC4)CC3)n2)cc1 the results were MrgX1 ag inactive, MrgX1 antag inactive, RGS4 act inactive, MrgX1 allo act inactive and RGS4 block inactive.
CC[C@@]12C(=O)N(c3cccc(Cl)c3)C(=O)N1[C@H](c1ccc(Br)cc1)[C@@H]1C(=O)N(C(C)(C)C)C(=O)[C@@H]12 was read as MrgX1 ag inactive, MrgX1 antag inactive, RGS4 act inactive, MrgX1 allo act inactive and RGS4 block inactive.
`CCOC(=O)c1sc(=S)n(-c2ccccc2Cl)c1C` gave MrgX1 ag inactive, MrgX1 antag inactive, RGS4 act -9.3*, MrgX1 allo act inactive and RGS4 block inactive.
Screening O=C(/C(=C/c1cccnc1)n1ccnc1)c1ccc(Cl)cc1Cl returned MrgX1 ag 33*, MrgX1 antag inactive, RGS4 act inactive, MrgX1 allo act inactive and RGS4 block inactive.
`Cc1c(-n2cc(C(=O)c3cc(Cl)ccc3O)cc(C#N)c2=O)c(=O)n(-c2ccccc2)n1C` gave MrgX1 ag inactive, MrgX1 antag inactive, RGS4 act inactive, MrgX1 allo act 7.8* and RGS4 block inactive.
Screening O=C(NCCC1=CCCCC1)C1CC(=O)N(Cc2ccccc2)C1 (stereo not given) returned MrgX1 ag inactive, MrgX1 antag inactive, RGS4 act inactive, MrgX1 allo act inactive and RGS4 block inactive.
For CCOc1ccc(N(CC(=O)NC2CCCCC2)S(=O)(=O)c2c(C)noc2C)cc1 the results were MrgX1 ag inactive, MrgX1 antag inactive, RGS4 act inactive, MrgX1 allo act inactive and RGS4 block inactive.
`CCOC(=O)CC(=O)CSc1nc(-c2cccnc2)cc(C)c1C#N` gave MrgX1 ag inactive, MrgX1 antag -4.9*, RGS4 act inactive, MrgX1 allo act inactive and RGS4 block inactive.
Screening CC(C)C[C@H]1CN=C(Nc2ccccc2)N1CC1CCC(C(C)(C)C)CC1 (stereo not given in full) returned MrgX1 ag inactive, MrgX1 antag inactive and MrgX1 allo act 6.9*.
Screening COc1ccc(CNC(=O)N[C@H](C(=O)O)C(C)C)cc1OC returned MrgX1 ag inactive, MrgX1 antag inactive, RGS4 act inactive, MrgX1 allo act inactive and RGS4 block inactive.
For Cc1c(NC2(C#N)CCCCC2)c(=O)n(-c2ccccc2)n1C the results were MrgX1 ag inactive, MrgX1 antag inactive, RGS4 act inactive, MrgX1 allo act inactive and RGS4 block inactive.

Compound activity deposited in PubChem BioAssay by Johns Hopkins Ion Channel Center.
